Compound activity (PubChem)
An excerpt weighted towards active compounds, which were near 3.1% of everything screened.
EWS-Fli inh – blocks EWS/Fli oncoprotein-driven transcription | AID 651661 | inhibition, % at 12.6 µM | A673 NR0B1-luciferase reporter, viability-normalised | 350,000 tested, 0.67% active;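 active means mean inhibition of at least 50% after viability correction, with every replicate also passing that limit; inconclusive means mean reaches 50% but only one of two replicates passes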;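 further: firefly luciferase signal divided by Alamar Blue viability fluorescence both relative to DMSO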
PAX8 reporter – lowers PAX8-driven luciferase in RMG-I cells; RMG-I TPO-luciferase reporter, SteadyGlo, 24 h; AID 652154; inhibition, % at 12.6 µM; 360,000 tested, 1.2% active;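 active means mean replicate inhibition at least 60% with every replicate also reaching 60%; inconclusive means only one of the two criteria is met; inactive means mean below 60% and not all replicates reaching 60%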;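 further: luciferase light reporting Pax8 driven TPO promoter activity; plate controls were median of neutral control wells for no effect and mitoxantrone controls for full effect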
FN deposit inh – fibronectin deposition inhibition; 350,000 tested, 0.086% active; inhibition, % at 12.6 µM; AH1F fibroblasts, Alexa488-fibronectin deposition fluorescence, overnight;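 active means mean inhibition across replicates of 30% or more, regardless of how many single replicates reach that level; inconclusive means mean under 30% yet at least half of replicates reach 30%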;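 further: positive control wells lacked labelled fibronectin entirely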
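test system = AH1F fibroblasts assembling fluorescent fibronectin matrix | quantity = 10000 AH1F cells per well | buffer or medium = DMEM plus 2% serum, read in PBS | doses = single dose, pinned | incubation = 1 h cell attachment, overnight exposure to compound and label | detection = fluorescence at 485 nm excitation, 525 nm emission | read-out basis = inhibition from reduced deposited-fibronectin fluorescence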
FGF22 binding – binders of recombinant human FGF22 by thermal shift. Q9HCT0. SYPRO orange fluorescence; percent of sucrose octasulfate shift, DMSO zero. activity (Tm shift, normalised), % at 9.99 µM. 340,000 tested, 1.5% active;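 active means mean Tm shift, scaled 0 neutral to 100 positive control, at about 1.3% or above, every replicate too, limit read from the data; inconclusive means no clear call, values can overlap the other calls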
Target sequence (Q9HCT0 whole entry, looked up): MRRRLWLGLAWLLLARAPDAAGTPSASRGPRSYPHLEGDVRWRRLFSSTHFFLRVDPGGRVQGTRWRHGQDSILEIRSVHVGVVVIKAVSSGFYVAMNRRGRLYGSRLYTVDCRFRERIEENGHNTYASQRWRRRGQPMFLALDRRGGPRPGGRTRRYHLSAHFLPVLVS
PGC1a acetyl inh – lowers PGC1a acetylation signal in U2OS cells. AlphaScreen anti-acetyl-lysine; with virally co-expressed GCN5 acetyltransferase. inhibition, % at 15.6 µM. 350,000 tested, 0.17% active. AID 651687;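 active means every replicate shows inhibition of at least 40%; inconclusive means mean inhibition at least 40% but some replicate below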;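 further: 0% = neutral control wells and 100% = positive control wells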
Env fusion inh – blocks HIV Env-driven cell-cell fusion. HeLa-JRFL Env/CEM21 cell fusion, luciferase. inhibition, % at 12.3 µM. 360,000 tested, 1.1% active;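 active means mean replicate inhibition score of at least 50 and every replicate individually at or above 50; inconclusive means only one of the two criteria met; inactive means mean below 50 and not all replicates reaching 50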;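 further: 0% = plate neutral controls and 100% = maraviroc near 300 nM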
* marks the source's active call; other numbers are inactive results; [ ] = remark or other dose.

`COCc1c(C#N)c(NCCc2ccccc2)nc(C)c1[N+](=O)[O-]` gave EWS-Fli inh 27, PAX8 reporter 5, FN deposit inh -2, FGF22 binding 0 and Env fusion inh -37.
`O=S(=O)(c1ccc(Cl)cc1)n1ccc2cccnc21` gave PAX8 reporter 10, FN deposit inh 11, PGC1a acetyl inh -5 and Env fusion inh 4.
For COc1ccc2c3c(n(C)c2c1)[C@H](CO)N(C(C)=O)CC31CN(C(=O)c2ccccc2)C1 the results were EWS-Fli inh 6 and PGC1a acetyl inh -6.
For O=C1OCC2=C1C(c1ccc3c(c1)OCO3)Sc1ccccc1N2 (centres undefined) the results were FN deposit inh -16, PGC1a acetyl inh -15 and Env fusion inh -54.
For CO[C@H]1CN(C)C(=O)c2ccc(NC(=O)C3CCCC3)cc2OC[C@@H](C)N(C)C[C@H]1C the results were EWS-Fli inh -8, PAX8 reporter 3, FN deposit inh 0 and FGF22 binding 0.
`Cc1cccc(N(Cc2ccccc2)C(=O)CCl)c1` gave EWS-Fli inh 52*, PAX8 reporter 123*, FGF22 binding 0, PGC1a acetyl inh -4 and Env fusion inh 25.
Screening COc1cc(/C=C/C(=O)c2ccc([N+](=O)[O-])o2)ccc1O returned EWS-Fli inh 55*, PAX8 reporter 59, FN deposit inh -8, FGF22 binding 0 and Env fusion inh -297.
COc1cc(/C=C2/C(=N)N3C(=NC2=O)SN=C3S(=O)(=O)C(C)C)ccc1OC(=O)c1ccco1 was read as EWS-Fli inh 0, PAX8 reporter -14, FN deposit inh -3, FGF22 binding 1.4* and Env fusion inh 4.
`Cc1ccc(S(=O)(=O)Oc2ccc(/C=N/N=C3/NC(=O)C(CC(=O)O)S3)cc2)cc1` (centres undefined) gave EWS-Fli inh 15, PAX8 reporter -10, FN deposit inh -2, FGF22 binding 0, PGC1a acetyl inh 9 and Env fusion inh 20.
Screening COCCCn1c(-c2ccc(S(=O)(=O)N3CCOCC3)cc2)csc1=Nc1ccccc1 returned PAX8 reporter -2, FN deposit inh -3 and Env fusion inh 70*.
C[C@H]1CNC(=O)c2c(C(=O)N3CCN(c4ccccc4)CC3)ncn21 was read as EWS-Fli inh -4, PAX8 reporter 10, FN deposit inh 14, FGF22 binding 0 and Env fusion inh 79*.
`CCNC(=O)C[C@@H]1CC[C@H]2[C@H](COc3ccc(NC(=O)Cc4ccccc4)cc3C(=O)N2C)O1` gave EWS-Fli inh 5, PAX8 reporter 15, FN deposit inh -11, FGF22 binding 0, PGC1a acetyl inh 8 and Env fusion inh -21[16.7 µM].
`O=C(C[C@@H]1C[C@H]2c3cc(NC(=O)CC4CC4)ccc3O[C@H]2[C@@H](CO)O1)NCC1CC1` gave EWS-Fli inh -11, PAX8 reporter 2, FN deposit inh -3, FGF22 binding 1, PGC1a acetyl inh 5 and Env fusion inh -6[16.7 µM].
C[C@@H]1CCCCO[C@@H](CN(C)Cc2ccc3c(c2)OCO3)[C@H](C)CN([C@@H](C)CO)C(=O)c2cc(NC(=O)Nc3ccc(C(F)(F)F)cc3)ccc2O1 was read as EWS-Fli inh -1, PAX8 reporter 88*, FN deposit inh -12, FGF22 binding 0, PGC1a acetyl inh -1 and Env fusion inh 39[16.7 µM].
For CCNC(=O)C[C@H]1CC[C@@H]2[C@H](COc3ccc(NC(=O)Nc4ccccc4Cl)cc3C(=O)N2C)O1 the results were EWS-Fli inh 0, PAX8 reporter 2, FN deposit inh -40, FGF22 binding 0 and PGC1a acetyl inh -4.
For CCOC(=O)C1=C(C)N=c2s/c(=C\c3cccc(OCC(=O)O)c3)c(=O)n2C1c1ccccc1OC (centres undefined) the results were EWS-Fli inh -13, PAX8 reporter 3, FGF22 binding 0, PGC1a acetyl inh 55* and Env fusion inh 12.
Screening CCOC(=O)C(CC)(CC)C(=O)/C=C/c1ccc(Br)cc1 returned PGC1a acetyl inh 57*.
For COc1ccc(-c2ccc3c(c2)[C@H]2[C@H](CCN2S(=O)(=O)c2ccc(F)cc2)[C@H](CO)N3C)cc1 the results were EWS-Fli inh 5, PAX8 reporter 94*, FN deposit inh 6, FGF22 binding 0 and PGC1a acetyl inh 11.
Screening C[C@@H]1CCCCO[C@@H](CN(C)C(=O)CCCN(C)C)[C@@H](C)CN([C@@H](C)CO)C(=O)c2cc(NC(=O)Nc3ccc(C(F)(F)F)cc3)ccc2O1 returned EWS-Fli inh 0, PAX8 reporter 5, FGF22 binding -1, PGC1a acetyl inh 1 and Env fusion inh 2[16.7 µM].
For O=C(CSc1nc2ccc([N+](=O)[O-])cc2[nH]1)NC1CCCCCC1 the results were PAX8 reporter 9 and Env fusion inh 116*.
Cc1cccc(NC(=O)C2CCN(S(=O)(=O)c3ccc4c(c3)OCCO4)CC2)n1 was read as EWS-Fli inh 7, PAX8 reporter 8, FN deposit inh 3 and FGF22 binding 0.
`Cc1ccc(S(=O)(=O)Nc2ccc3c(c2)C(=O)N([C@H](C)CO)C[C@@H](C)[C@H](CN(C)C(=O)Nc2cccc4ccccc24)OCCCC[C@@H](C)O3)cc1` gave EWS-Fli inh 18, PAX8 reporter 79*, FN deposit inh -3, FGF22 binding 0, PGC1a acetyl inh -12 and Env fusion inh 7[16.7 µM].
`COC(=O)c1cc2c(c3c4cc(OC)ccc4n(S(=O)(=O)c4ccccc4)c13)C(=O)N(Cc1ccc(C(F)(F)F)cc1)C2` gave EWS-Fli inh 18, PAX8 reporter -2, FN deposit inh 4, FGF22 binding 0 and Env fusion inh 96*.
`NC(=O)c1cc(C(=O)c2ccccc2Cl)c[nH]1` gave EWS-Fli inh 1, PAX8 reporter 8, FN deposit inh 17, FGF22 binding 43*, PGC1a acetyl inh 6 and Env fusion inh 11.
`C[C@@H]1CN([C@@H](C)CO)C(=O)c2cccc(NC(=O)C3CCCCC3)c2O[C@H]1CN(C)CC1CCCCC1` gave EWS-Fli inh 3, PAX8 reporter -19, FGF22 binding 0, PGC1a acetyl inh 6 and Env fusion inh 63*[16.7 µM].
For Cc1ccc(NS(=O)(=O)c2cc(NC(=O)c3ccc4c(c3)NC(=O)CS4)ccc2Cl)c(C)c1 the results were EWS-Fli inh -1, PAX8 reporter 41, FN deposit inh 8, FGF22 binding 43* and Env fusion inh 26.
For O=C(C[C@H]1C[C@H]2c3cc(NC(=O)C4CCOCC4)ccc3O[C@H]2[C@H](CO)O1)NCc1ccccc1F the results were EWS-Fli inh 4, PAX8 reporter -2, FN deposit inh 3, FGF22 binding 0, PGC1a acetyl inh 15 and Env fusion inh 13[16.7 µM].
For C[C@H]1CCCCO[C@@H](CN(C)C(=O)Nc2ccccc2)[C@@H](C)CN([C@@H](C)CO)C(=O)c2cc(NS(=O)(=O)c3ccc(Cl)cc3)ccc2O1 the results were EWS-Fli inh 1, PAX8 reporter 1, FN deposit inh -1, FGF22 binding 0, PGC1a acetyl inh -4 and Env fusion inh -8[16.7 µM].
For CN(CCC#N)c1ccc(C=C(C#N)c2ccc(Br)cc2)cc1 the results were EWS-Fli inh -40, PAX8 reporter -92, FN deposit inh -8, FGF22 binding 44* and Env fusion inh -217.
